Reference: ChEMBL document CHEMBL2086320, “New synthetic inhibitors of fatty acid synthase with anticancer activity” (J Med Chem, 2012)
Active and inactive are the calls of the source. The rule behind the calls is not given here.

Tests used:
[1] = target: Fatty acid synthase (Homo sapiens) (UniProt P49327); assay: Inhibition of FASN in human SK-BR-3 cells assessed as oxidation of NADPH at 22 uM after 24 hrs by Spectrophotometric analysis relative to control; type: cell-based
[2] = tested on: SK-BR-3; assay: Cytotoxicity against human SKBR3 cells after 48 hrs by MTT assay; type: functional, cell-based; conditions: SK-BR-3, 48 h
Method in brief: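 MTT colorimetric assay: cells seeded at 5 or 7 x 10³ cells/well, attached overnight, then given fresh medium with a range of compound concentrations for 48 h at 37 °C, 5% CO2. MTT added for 3 h, formazan dissolved in DMSO, absorbance read at 570 or 540 nm. IC50 as mean±SEM from at least two independent experiments in duplicate or triplicate.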

[3] = target: Fatty acid synthase (Homo sapiens) (UniProt P49327); assay: Inhibition of FASN in human SK-BR-3 cells assessed as oxidation of NADPH at 25 uM after 24 hrs by Spectrophotometric analysis relative to control; type: cell-based
[4] = target: Fatty acid synthase (Homo sapiens) (UniProt P49327); assay: Inhibition of FASN in human SK-BR-3 cells assessed as oxidation of NADPH at 41 uM after 24 hrs by Spectrophotometric analysis relative to control; type: cell-based
[5] = target: Fatty acid synthase (Homo sapiens) (UniProt P49327); assay: Inhibition of FASN in human SK-BR-3 cells assessed as oxidation of NADPH at 8 uM after 24 hrs by Spectrophotometric analysis relative to control; type: cell-based
[6] = target: Fatty acid synthase (Homo sapiens) (UniProt P49327); assay: Inhibition of FASN in human SK-BR-3 cells assessed as oxidation of NADPH at 36 uM after 24 hrs by Spectrophotometric analysis relative to control; type: cell-based
[7] = target: Fatty acid synthase (Homo sapiens) (UniProt P49327); assay: Inhibition of FASN in human SK-BR-3 cells assessed as oxidation of NADPH at 42 uM after 24 hrs by Spectrophotometric analysis relative to control; type: cell-based
[8] = target: Fatty acid synthase (Homo sapiens) (UniProt P49327); assay: Inhibition of FASN in human SK-BR-3 cells assessed as oxidation of NADPH at 5 uM after 24 hrs by Spectrophotometric analysis relative to control; type: cell-based
[9] = target: Fatty acid synthase (Homo sapiens) (UniProt P49327); assay: Inhibition of FASN in human SK-BR-3 cells assessed as oxidation of NADPH at 47 uM after 24 hrs by Spectrophotometric analysis relative to control; type: cell-based
[10] = target: Fatty acid synthase (Homo sapiens) (UniProt P49327); assay: Inhibition of FASN in human SK-BR-3 cells assessed as oxidation of NADPH at 39 uM after 24 hrs by Spectrophotometric analysis relative to control; type: cell-based
[11] = target: Fatty acid synthase (Homo sapiens) (UniProt P49327); assay: Inhibition of FASN in human SK-BR-3 cells assessed as oxidation of NADPH at 23 uM after 24 hrs by Spectrophotometric analysis relative to control; type: cell-based
[12] = target: Receptor tyrosine-protein kinase erbB-2 (Homo sapiens) (UniProt P04626); assay: Inhibition of HER2 phosphorylation in human SK-BR-3 cells after 6 hrs by Western blot analysis; type: cell-based; conditions: concentration not given here
Method in brief: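 SK-Br3 cells treated for 6, 12 or 24 h, harvested with trypsin-EDTA, lysed in Tris-HCl pH 7.5/EDTA/NaCl/PMSF buffer at 4 °C. Equal protein run on 3-8% SDS-PAGE and transferred to nitrocellulose. Membranes probed overnight at 4 °C with anti-phospho-HER2 mouse monoclonal, then peroxidase secondary and chemiluminescence. Re-probed for β-actin as loading control. Gels are representative of at least two independent experiments.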

[13] = target: Fatty acid synthase (Homo sapiens) (UniProt P49327); assay: Inhibition of FASN in human SK-BR-3 cells assessed as oxidation of NADPH at 78 uM after 24 hrs by Spectrophotometric analysis relative to control; type: cell-based
[14] = target: Fatty acid synthase (Homo sapiens) (UniProt P49327); assay: Inhibition of FASN in human SK-BR-3 cells assessed as oxidation of NADPH at 26 uM after 24 hrs by Spectrophotometric analysis relative to control; type: cell-based
[15] = target: Fatty acid synthase (Homo sapiens) (UniProt P49327); assay: Inhibition of FASN in human SK-BR-3 cells assessed as oxidation of NADPH at 31 uM after 24 hrs by Spectrophotometric analysis relative to control; type: cell-based
[16] = target: Fatty acid synthase (Homo sapiens) (UniProt P49327); assay: Inhibition of FASN in human SK-BR-3 cells assessed as oxidation of NADPH at 17 uM after 24 hrs by Spectrophotometric analysis relative to control; type: cell-based
[17] = target: Fatty acid synthase (Homo sapiens) (UniProt P49327); assay: Inhibition of FASN in human SK-BR-3 cells assessed as oxidation of NADPH at 28 uM after 24 hrs by Spectrophotometric analysis relative to control; type: cell-based
[18] = target: Fatty acid synthase (Homo sapiens) (UniProt P49327); assay: Inhibition of FASN in human SK-BR-3 cells assessed as oxidation of NADPH at 76 uM after 24 hrs by Spectrophotometric analysis relative to control; type: cell-based

Fatty acid synthase (Homo sapiens), sequence (P49327 whole entry, looked up): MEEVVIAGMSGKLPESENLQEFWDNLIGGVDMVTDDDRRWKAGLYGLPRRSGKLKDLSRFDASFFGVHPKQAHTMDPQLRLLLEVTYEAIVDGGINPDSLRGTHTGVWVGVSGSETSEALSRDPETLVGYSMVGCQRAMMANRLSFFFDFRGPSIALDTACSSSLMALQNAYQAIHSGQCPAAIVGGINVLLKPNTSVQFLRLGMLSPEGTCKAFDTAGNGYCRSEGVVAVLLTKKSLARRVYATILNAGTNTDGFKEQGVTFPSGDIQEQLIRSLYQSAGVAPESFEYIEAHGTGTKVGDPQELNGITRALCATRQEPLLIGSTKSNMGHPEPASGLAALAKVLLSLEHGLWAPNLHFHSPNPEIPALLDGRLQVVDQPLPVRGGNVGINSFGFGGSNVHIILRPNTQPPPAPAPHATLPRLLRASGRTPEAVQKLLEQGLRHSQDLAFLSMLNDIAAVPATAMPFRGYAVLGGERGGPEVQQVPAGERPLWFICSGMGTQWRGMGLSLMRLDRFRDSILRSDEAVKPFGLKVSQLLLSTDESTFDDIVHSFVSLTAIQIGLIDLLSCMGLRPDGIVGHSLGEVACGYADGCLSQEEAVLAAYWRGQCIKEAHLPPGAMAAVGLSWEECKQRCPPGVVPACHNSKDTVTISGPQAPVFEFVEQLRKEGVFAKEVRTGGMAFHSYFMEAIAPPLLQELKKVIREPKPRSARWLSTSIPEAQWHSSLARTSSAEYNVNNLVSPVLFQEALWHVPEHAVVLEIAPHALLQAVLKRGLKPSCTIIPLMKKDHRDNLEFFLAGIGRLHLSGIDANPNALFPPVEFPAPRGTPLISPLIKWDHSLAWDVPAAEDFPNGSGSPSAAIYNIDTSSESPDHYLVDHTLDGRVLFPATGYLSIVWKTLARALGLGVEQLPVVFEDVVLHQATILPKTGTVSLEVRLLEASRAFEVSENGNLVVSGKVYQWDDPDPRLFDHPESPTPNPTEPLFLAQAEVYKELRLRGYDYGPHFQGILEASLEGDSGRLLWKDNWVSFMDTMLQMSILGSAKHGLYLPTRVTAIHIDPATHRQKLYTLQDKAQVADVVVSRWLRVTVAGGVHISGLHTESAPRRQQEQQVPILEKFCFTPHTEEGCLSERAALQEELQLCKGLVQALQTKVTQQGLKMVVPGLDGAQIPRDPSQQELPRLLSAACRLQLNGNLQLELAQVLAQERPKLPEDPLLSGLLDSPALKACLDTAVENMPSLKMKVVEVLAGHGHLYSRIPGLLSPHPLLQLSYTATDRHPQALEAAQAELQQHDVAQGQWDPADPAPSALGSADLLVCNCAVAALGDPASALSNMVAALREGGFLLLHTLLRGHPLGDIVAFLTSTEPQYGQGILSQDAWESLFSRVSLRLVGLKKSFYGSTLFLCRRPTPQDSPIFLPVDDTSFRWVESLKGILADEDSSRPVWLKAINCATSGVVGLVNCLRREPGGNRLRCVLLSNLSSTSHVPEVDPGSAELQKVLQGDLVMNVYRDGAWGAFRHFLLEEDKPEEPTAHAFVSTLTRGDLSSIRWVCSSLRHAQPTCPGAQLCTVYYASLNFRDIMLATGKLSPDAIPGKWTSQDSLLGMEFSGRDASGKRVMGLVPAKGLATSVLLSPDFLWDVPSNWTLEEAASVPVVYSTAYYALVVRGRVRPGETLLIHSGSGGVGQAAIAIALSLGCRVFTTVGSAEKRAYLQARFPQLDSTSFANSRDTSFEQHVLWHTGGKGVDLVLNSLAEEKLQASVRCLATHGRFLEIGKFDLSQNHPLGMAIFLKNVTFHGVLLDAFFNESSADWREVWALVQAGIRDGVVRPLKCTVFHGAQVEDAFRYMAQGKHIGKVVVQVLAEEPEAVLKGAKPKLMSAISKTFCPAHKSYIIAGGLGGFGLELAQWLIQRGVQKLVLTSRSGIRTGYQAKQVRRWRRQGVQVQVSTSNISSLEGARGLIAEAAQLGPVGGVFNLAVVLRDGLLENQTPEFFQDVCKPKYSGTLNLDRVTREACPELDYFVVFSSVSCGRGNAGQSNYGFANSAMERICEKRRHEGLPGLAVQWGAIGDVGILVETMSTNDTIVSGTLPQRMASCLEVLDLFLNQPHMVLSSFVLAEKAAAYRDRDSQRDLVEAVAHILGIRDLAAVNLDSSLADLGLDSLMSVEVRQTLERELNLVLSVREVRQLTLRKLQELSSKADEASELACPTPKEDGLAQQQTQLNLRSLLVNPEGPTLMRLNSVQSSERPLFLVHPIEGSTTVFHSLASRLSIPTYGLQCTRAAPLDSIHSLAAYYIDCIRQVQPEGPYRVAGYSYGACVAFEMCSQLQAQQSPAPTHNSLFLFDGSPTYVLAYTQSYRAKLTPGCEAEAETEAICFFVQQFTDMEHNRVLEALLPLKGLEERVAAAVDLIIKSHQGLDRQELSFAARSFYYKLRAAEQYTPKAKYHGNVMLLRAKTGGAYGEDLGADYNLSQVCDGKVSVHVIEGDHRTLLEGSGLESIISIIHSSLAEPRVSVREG
Receptor tyrosine-protein kinase erbB-2 (Homo sapiens), sequence (P04626 whole entry): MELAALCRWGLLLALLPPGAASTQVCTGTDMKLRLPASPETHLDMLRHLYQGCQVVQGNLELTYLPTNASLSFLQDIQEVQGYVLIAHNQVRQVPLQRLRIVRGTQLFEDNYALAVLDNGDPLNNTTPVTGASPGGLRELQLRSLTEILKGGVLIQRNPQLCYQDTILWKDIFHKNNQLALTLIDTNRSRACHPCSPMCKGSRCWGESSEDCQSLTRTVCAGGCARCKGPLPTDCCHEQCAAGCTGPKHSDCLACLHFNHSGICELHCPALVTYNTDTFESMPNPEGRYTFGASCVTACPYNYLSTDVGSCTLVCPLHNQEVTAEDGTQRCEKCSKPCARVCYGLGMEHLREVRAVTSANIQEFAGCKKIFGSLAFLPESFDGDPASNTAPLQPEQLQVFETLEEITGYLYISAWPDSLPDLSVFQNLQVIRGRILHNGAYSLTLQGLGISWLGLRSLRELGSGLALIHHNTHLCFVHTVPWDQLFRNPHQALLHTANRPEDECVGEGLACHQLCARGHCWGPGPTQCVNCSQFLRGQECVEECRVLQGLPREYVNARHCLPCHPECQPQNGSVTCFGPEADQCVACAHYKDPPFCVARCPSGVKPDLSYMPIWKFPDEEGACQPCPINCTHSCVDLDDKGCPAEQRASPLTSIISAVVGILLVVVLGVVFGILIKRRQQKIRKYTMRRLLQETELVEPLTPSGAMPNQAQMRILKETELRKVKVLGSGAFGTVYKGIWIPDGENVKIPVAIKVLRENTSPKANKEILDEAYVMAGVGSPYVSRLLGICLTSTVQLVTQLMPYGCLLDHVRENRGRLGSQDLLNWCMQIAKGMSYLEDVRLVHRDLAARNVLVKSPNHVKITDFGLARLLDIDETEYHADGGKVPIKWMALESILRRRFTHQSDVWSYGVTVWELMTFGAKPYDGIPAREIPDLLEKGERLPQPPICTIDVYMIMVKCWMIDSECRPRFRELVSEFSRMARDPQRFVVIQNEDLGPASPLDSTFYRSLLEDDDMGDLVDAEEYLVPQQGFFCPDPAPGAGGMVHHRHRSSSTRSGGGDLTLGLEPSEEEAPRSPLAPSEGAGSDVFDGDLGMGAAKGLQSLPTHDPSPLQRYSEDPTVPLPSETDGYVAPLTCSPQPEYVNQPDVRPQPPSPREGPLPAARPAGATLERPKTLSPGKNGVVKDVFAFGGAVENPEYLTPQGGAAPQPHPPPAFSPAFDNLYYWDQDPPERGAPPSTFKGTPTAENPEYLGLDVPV

Structure (SMILES) | IC50 [2] [µM] | also measured
O=C(O[C@H]1CC[C@@H](OC(=O)c2cc(O)c(O)c(O)c2)c2ccccc21)c1cc(O)c(O)c(O)c1 | 22 | inhibition [1]: inactive
O=C(O[C@H]1CCCC[C@H]1OC(=O)c1cc(O)c(O)c(O)c1)c1cc(O)c(O)c(O)c1 | > 150 | –
O=C(Oc1ccc(OC(=O)c2cc(O)c(O)c(O)c2)cc1)c1cc(O)c(O)c(O)c1 | 25 | inhibition [3]: inactive
O=C(Oc1ccc(OC(=O)c2cc(O)c(O)c(O)c2)c2c1CCCC2)c1cc(O)c(O)c(O)c1 | 41 | inhibition [4]: inactive
COc1cc(OC(=O)c2cc(O)c(O)c(O)c2)ccc1OC(=O)c1cc(O)c(O)c(O)c1 | 8 | inhibition [5]: inactive
COC(=O)c1cc(OC(=O)c2cc(O)c(O)c(O)c2)ccc1OC(=O)c1cc(O)c(O)c(O)c1 | 36 | inhibition [6]: 43%
O=C(Oc1cccc(OC(=O)c2cc(O)c(O)c(O)c2)c1)c1cc(O)c(O)c(O)c1 | 42 | inhibition [7]: inactive
O=C(Oc1ccc2cc(OC(=O)c3cc(O)c(O)c(O)c3)ccc2c1)c1cc(O)c(O)c(O)c1 | 5 | inhibition [8]: inactive
O=C(Oc1ccc2ccccc2c1OC(=O)c1cc(O)c(O)c(O)c1)c1cc(O)c(O)c(O)c1 | 74 | –
O=C(Oc1ccc2cccc(OC(=O)c3cc(O)c(O)c(O)c3)c2c1)c1cc(O)c(O)c(O)c1 | 47 | inhibition [9]: inactive
O=C(Oc1ccc2c(OC(=O)c3cc(O)c(O)c(O)c3)cccc2c1)c1cc(O)c(O)c(O)c1 | 39 | inhibition [10]: inactive
O=C(Oc1ccc(OC(=O)c2cc(O)c(O)c(O)c2)c2ccccc12)c1cc(O)c(O)c(O)c1 | 29 | –
Cc1cc(OC(=O)c2cc(O)c(O)c(O)c2)ccc1OC(=O)c1cc(O)c(O)c(O)c1 | 23 | inhibition [11]: inactive
O=C(Oc1cc(OC(=O)c2cc(O)c(O)c(O)c2)c2ccccc2c1)c1cc(O)c(O)c(O)c1 | 21 | –
O=C(O[C@@H]1Cc2c(O)cc(O)cc2O[C@@H]1c1cc(O)c(O)c(O)c1)c1cc(O)c(O)c(O)c1 [EPIGALOCATECHIN GALLATE] | 149 | inhibition [12]: 18%
O=C(Oc1cccc2cccc(OC(=O)c3cc(O)c(O)c(O)c3)c12)c1cc(O)c(O)c(O)c1 | 78 | inhibition [13]: inactive
O=C(O[C@@H]1CCCC[C@H]1OC(=O)c1cc(O)c(O)c(O)c1)c1cc(O)c(O)c(O)c1 (relative stereo) | > 150 | –
O=C(Oc1ccc2ccc(OC(=O)c3cc(O)c(O)c(O)c3)cc2c1)c1cc(O)c(O)c(O)c1 | 26 | inhibition [14]: inactive
O=C(Oc1ccccc1OC(=O)c1cc(O)c(O)c(O)c1)c1cc(O)c(O)c(O)c1 | 125 | –
O=C(Oc1cc2c(c(OC(=O)c3cc(O)c(O)c(O)c3)c1)CCCC2)c1cc(O)c(O)c(O)c1 | 31 | inhibition [15]: inactive
O=C(Oc1cccc2c(OC(=O)c3cc(O)c(O)c(O)c3)cccc12)c1cc(O)c(O)c(O)c1 | 26 | inhibition [14]: 30%
O=C(O[C@H]1CC[C@H](OC(=O)c2cc(O)c(O)c(O)c2)c2ccccc21)c1cc(O)c(O)c(O)c1 | 42 | inhibition [7]: 41%
O=C(OCCOC(=O)c1cc(O)c(O)c(O)c1)c1cc(O)c(O)c(O)c1 | > 150 | –
O=C(Oc1ccc(OC(=O)c2cc(O)c(O)c(O)c2)c(-c2ccccc2)c1)c1cc(O)c(O)c(O)c1 | 17 | inhibition [16]: inactive
COC(=O)c1cc(OC(=O)c2cc(O)c(O)c(O)c2)c2ccccc2c1OC(=O)c1cc(O)c(O)c(O)c1 | 28 | inhibition [17]: inactive
O=C(Oc1cc2ccccc2cc1OC(=O)c1cc(O)c(O)c(O)c1)c1cc(O)c(O)c(O)c1 | 76 | inhibition [18]: 31%
